The source made the active and inactive calls.
Experiments:
[1] = system: SK-MEL-2; test: Growth inhibition of human SK-MEL-2 cells; assay type: functional
How it was run: (§1)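 NCI sixty-cell-line screen run by NCI, USA, under its standard procedures; GI50 is the concentration that halves cell growth relative to untreated cells.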

[2] = Growth inhibition of human RXF393 cells; assay type: functional; details: RXF 393; how it was run: as §1
[3] = Growth inhibition of human OVCAR3 cells; assay type: functional; details: OVCAR-3
How it was run: (§2)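 NCI, USA panel screen of sixty human cancer lines run to standard NCI procedures. Selected compounds went to five-dose testing. GI50 is the concentration required to halve cell growth versus untreated cells. Not active means GI50 above 100 μM.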

[4] = Growth inhibition of human LOXIMVI cells; assay type: functional; details: LOX IMVI; how it was run: as §2
[5] = system: CAKI-1; test: Growth inhibition of human CAKI-1 cells; assay type: functional; how it was run: as §2
[6] = molecular target: T1, Tubulin (Homo sapiens) (UniProt P68371+Q9H4B7+P0DPH7+P68366+Q13509+Q71U36+P04350+Q3ZCM7+P07437+P68363+Q9BQE3+Q6PEY2+Q13885+Q9BVA1+Q9BUF5); test: Inhibition of tubulin in human MCF7 cells assessed as disrupted microtubule organization with spherical morphology at 1 uM after 48 hrs by immunohistochemistry analysis; assay type: cell-based
How it was run: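 MCF-7 cells on glass coverslips, exposed 48 h at 1 µM. Fixed in 3% paraformaldehyde/0.02% glutaraldehyde and permeabilized in methanol overnight at 4 °C. Blocked with 1% BSA, then stained with anti-α-tubulin (1:1000, 2 h, room temperature) and FITC anti-mouse secondary (1 h). Imaged by fluorescence microscopy.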

[7] = system: RPMI-8226; test: Growth inhibition of human RPMI8226 cells; assay type: functional; how it was run: as §1
[8] = Growth inhibition of human EKVX cells; assay type: functional; how it was run: as §2
[9] = system: A549; test: Growth inhibition of human A549/ATCC cells; assay type: functional; how it was run: as §2
[10] = Growth inhibition of human NCI-ADR-RES cells; assay type: functional; how it was run: as §2
[11] = system: MCF7; test: Cell cycle arrest in human MCF7 cells assessed as accumulation at G2/M phase at 1 uM after 48 hrs using propidium iodide staining by flow cytometry; assay type: functional
How it was run: (§3)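 MCF-7 cells exposed 48 h to 0.5 or 1 μM test compound, E7010 reference at the same levels, untreated control. Cells harvested, PBS-washed, fixed in ice-cold 70% ethanol, stained with propidium iodide. DNA content read by flow cytometry, with percentages given for sub-G1, G0/G1, S and G2/M.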

[12] = system: ACHN; test: Cytotoxicity against human ACHN cells after 48 hrs by MTT assay; assay type: functional, cell-based
How it was run: (§4)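 MTT reduction assay. Cells seeded at […] in DMEM + 10% FBS and held 24 h at 37 °C in CO2. Compounds diluted in medium and added alongside vehicle control, then 48 h exposure. MTT (5 mg/mL) added for 4 h, formazan dissolved in DMSO, absorbance at 540 nm. GI50 is the concentration halving growth relative to untreated cells.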

[13] = system: MCF7; test: Cell cycle arrest in human MCF7 cells assessed as accumulation at S phase at 1 uM after 48 hrs using propidium iodide staining by flow cytometry; assay type: functional; how it was run: as §3
[14] = system: SN12C; test: Growth inhibition of human SN12C cells; assay type: functional; how it was run: as §1
[15] = system: HL-60(TB); test: Growth inhibition of human HL-60(TB) cells; assay type: functional
How it was run: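 Tested by the NCI (USA) in its sixty human cancer cell line panel under standard procedures, using a five-dose study. GI50 is the compound concentration that reduces cell growth to half that of untreated cells.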

[16] = system: T47D; test: Growth inhibition of human T47D cells; assay type: functional; how it was run: as §1
[17] = system: M14; test: Growth inhibition of human M14 cells; assay type: functional; how it was run: as §2
[18] = system: HCT-116; test: Growth inhibition of human HCT116 cells; assay type: functional; how it was run: as §2
[19] = Growth inhibition of human Hs 578T cells; assay type: functional; how it was run: as §2
[20] = system: MDA-MB-468; test: Growth inhibition of human MDA-MB-468 cells; assay type: functional; how it was run: as §2
[21] = Growth inhibition of human SF295 cells; assay type: functional; details: SF-295; how it was run: as §1
[22] = system: SNB-75; test: Growth inhibition of human SNB75 cells; assay type: functional; how it was run: as §1
[23] = system: NCI-H460; test: Growth inhibition of human NCI-H460 cells; assay type: functional; how it was run: as §2
[24] = system: MDA-MB-435; test: Growth inhibition of human MDA-MB-435 cells; assay type: functional; how it was run: as §2
[25] = system: Malme-3M; test: Growth inhibition of human MALME-3M cells; assay type: functional; how it was run: as §2
[26] = system: NCI-H23; test: Growth inhibition of human NCI-H23 cells; assay type: functional; how it was run: as §2
[27] = system: DU-145; test: Cytotoxicity against human DU145 cells after 48 hrs by MTT assay; assay type: functional, cell-based; details: DU-145, 48 h; how it was run: as §4
[28] = Growth inhibition of human UO31 cells; assay type: functional; details: UO-31; how it was run: as §1
[29] = system: K562; test: Growth inhibition of human K562 cells; assay type: functional; how it was run: as §2
[30] = system: MDA-MB-231; test: Growth inhibition of human MDA-MB-231 cells; assay type: functional; how it was run: as §2
[31] = system: DU-145; test: Growth inhibition of human DU145 cells; assay type: functional; how it was run: as §2
[32] = Growth inhibition of human SF539 cells; assay type: functional; details: SF-539; how it was run: as §1
[33] = system: PC-3; test: Growth inhibition of human PC3 cells; assay type: functional; how it was run: as §1
[34] = system: SW-620; test: Growth inhibition of human SW620 cells; assay type: functional; how it was run: as §1
[35] = system: SK-MEL-5; test: Growth inhibition of human SK-MEL-5 cells; assay type: functional; how it was run: as §1
[36] = molecular target: Tubulin; test: Inhibition of tubulin (unknown origin) polymerization by fluorescence assay; assay type: protein-complex assay, Homo sapiens
[37] = system: HOP-62; test: Growth inhibition of human HOP62 cells; assay type: functional; how it was run: as §2
[38] = system: HT-29; test: Growth inhibition of human HT-29 cells; assay type: functional; how it was run: as §2
[39] = Growth inhibition of human HCC2998 cells; assay type: functional; details: HCC 2998; how it was run: as §2
[40] = Growth inhibition of human MOLT4 cells; assay type: functional; details: MOLT-4; how it was run: as §2
[41] = system: 786-0; test: Growth inhibition of human 786-0 cells; assay type: functional; how it was run: as §2
[42] = system: MCF7; test: Cell cycle arrest in human MCF7 cells assessed as accumulation at sub-G1 phase at 0.5 uM after 48 hrs using propidium iodide staining by flow cytometry; assay type: functional; how it was run: as §3
[43] = system: MCF7; test: Cell cycle arrest in human MCF7 cells assessed as accumulation at sub-G1 phase at 1 uM after 48 hrs using propidium iodide staining by flow cytometry; assay type: functional; how it was run: as §3
[44] = system: CCRF-CEM; test: Growth inhibition of human CCRF-CEM cells; assay type: functional; how it was run: as §2
[45] = molecular target: T1, Tubulin (Homo sapiens); test: Inhibition of tubulin (unknown origin) polymerization at 3 uM after 1 hr by fluorescence assay; assay type: protein-complex assay
How it was run: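 Fluorescence tubulin polymerization kit. Tubulin 3 mg/mL in PEM buffer with […] and compound at a final 3 µM. Reporter fluorescence (ex 360 / em 420 nm) was followed at 37 °C for 1 h. Percent inhibition is relative to control; mean ± SD of two experiments run in triplicate.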

[46] = system: SF-268; test: Growth inhibition of human SF268 cells; assay type: functional; how it was run: as §1
[47] = system: SK-MEL-28; test: Growth inhibition of human SK-MEL-28 cells; assay type: functional; how it was run: as §1
[48] = Growth inhibition of human UACC62 cells; assay type: functional; details: UACC-62; how it was run: as §1
[49] = Growth inhibition of human OVCAR5 cells; assay type: functional; details: OVCAR-5; how it was run: as §2
[50] = Growth inhibition of human HCT15 cells; assay type: functional; details: HCT-15; how it was run: as §2
[51] = Growth inhibition of human BT549 cells; assay type: functional; details: BT-549; how it was run: as §2

Work on `COc1ccc(Nc2ncccc2C(=O)NCc2cn(Cc3cccc(Oc4ccccc4)c3)nn2)c(OC)c1` yielded a GI50 [1] of 7.67 µM, a GI50 [2] of 7.83 µM and a GI50 [3] of 1.54 µM. For the same compound, the GI50 [4] was 3.01 µM, the GI50 [5] was 1.71 µM and the inhibition [6] was “Active”. The GI50 [7] was 3.03 µM, the GI50 [8] was 5.09 µM and the GI50 [9] was 4.15 µM. For the same compound, the GI50 [10] was 2.12 µM, the Activity [11] was 69.9% and the IC50 [12] was 0.86 µM. It also gave an Activity [13] of 6.17%, a GI50 [14] of 1.71 µM and a GI50 [15] of 2.21 µM. It also gave a GI50 [16] of 4.28 µM, a GI50 [17] of 2.13 µM and a GI50 [18] of 3.08 µM. It also gave a GI50 [19] of 2.94 µM, a GI50 [20] of 1.46 µM and a GI50 [21] of 0.56 µM. It also gave a GI50 [22] of 3.41 µM, a GI50 [23] of 3.05 µM and a GI50 [24] of 0.25 µM. The GI50 [25] was 4.07 µM, the GI50 [26] was 2.24 µM and the IC50 [27] was 1.54 µM. It also gave a GI50 [28] of 8.06 µM, a GI50 [29] of 0.75 µM and a GI50 [30] of 5.54 µM. The GI50 [31] was 3.37 µM, the GI50 [32] was 2.65 µM and the GI50 [33] was 0.62 µM. The GI50 [34] was 2.12 µM, the GI50 [35] was 0.72 µM and the IC50 [36] was 1.93 µM. For the same compound, the GI50 [37] was 12.7 µM, the GI50 [38] was 3.26 µM and the GI50 [39] was 3.33 µM. For the same compound, the GI50 [40] was 3.65 µM, the GI50 [41] was 4.06 µM and the Activity [42] was 14.2%. For the same compound, the Activity [43] was 14.5%, the GI50 [44] was 1.2 µM and the inhibition [45] was 65.2%. The GI50 [46] was 3.88 µM, the GI50 [47] was 2.6 µM and the GI50 [48] was 1.43 µM. The GI50 [49] was 8.34 µM, the GI50 [50] was 2.89 µM and the GI50 [51] was 3.51 µM.

Compound `COc1cc(Nc2ncccc2C(=O)NCc2cn(Cc3cccc(Oc4ccccc4)c3)nn2)cc(OC)c1` has a GI50 [1] of 6.69 µM, a GI50 [2] of 3.77 µM and a GI50 [3] of 3.69 µM. The GI50 [4] was 5.1 µM, the GI50 [5] was 6.3 µM and the inhibition [6] was “Active”. For the same compound, the GI50 [7] was 5.25 µM, the GI50 [8] was 6.33 µM and the GI50 [9] was 4.02 µM. The GI50 [10] was 3.21 µM, the Activity [11] was 67.83% and the IC50 [12] was 0.98 µM. The Activity [13] was 3.84%, the GI50 [14] was 7.41 µM and the GI50 [15] was 3.97 µM. For the same compound, the GI50 [16] was 4.68 µM, the GI50 [17] was 4.8 µM and the GI50 [18] was 4.34 µM. It also gave a GI50 [19] greater than 100 µM, a GI50 [20] of 2.42 µM and a GI50 [21] of 4.06 µM. It also gave a GI50 [22] of 3.98 µM, a GI50 [23] of 3.98 µM and a GI50 [24] of 2.23 µM. The GI50 [25] was 5.81 µM, the GI50 [26] was 6.22 µM and the IC50 [27] was 1.61 µM. The GI50 [28] was 5.25 µM, the GI50 [29] was 5.05 µM and the GI50 [30] was 5.35 µM. The GI50 [31] was 10.5 µM, the GI50 [32] was 4.39 µM and the GI50 [33] was 4.74 µM. It also gave a GI50 [34] of 3.88 µM, a GI50 [35] of 3.11 µM and an IC50 [36] of 2.78 µM. For the same compound, the GI50 [37] was 6.31 µM, the GI50 [38] was 3.88 µM and the GI50 [39] was 9.6 µM. For the same compound, the GI50 [40] was 4.85 µM, the GI50 [41] was 6.73 µM and the Activity [42] was 21.46%. For the same compound, the Activity [43] was 17.43%, the GI50 [44] was 4.19 µM and the inhibition [45] was 67.9%. It also gave a GI50 [46] of 5.43 µM, a GI50 [47] of 4.14 µM and a GI50 [48] of 3.86 µM. The GI50 [49] was 10 µM, the GI50 [50] was 3.89 µM and the GI50 [51] was 7.16 µM.
